Results published in ChEMBL document CHEMBL4393666, “Synthesis and Anti-HCV Activities of 4'-Fluoro-2'-Substituted Uridine Triphosphates and Nucleotide Prodrugs: Discovery of 4'-Fluoro-2'- C-methyluridine 5'-Phosphoramidate Prodrug (AL-335) for the Treatment of Hepatitis C Infection” (J Med Chem, 2019).
Calls of active or inactive are those of the source. The calls are words filed in the database; no cut-off is given here.

Key:
[1] = target: T1, DNA polymerase alpha (Homo sapiens, UniProt P09884); test: Inhibition of human DNA polymerase-alpha assessed as reduction in [3H]dTTP incorporation in to activated calf thymus DNA substrate at 100 uM by scintillation counting method relative to control; settings: human DNA polymerase-alpha enzyme, probe [3H]dTTP
T1 sequence (P09884 whole entry): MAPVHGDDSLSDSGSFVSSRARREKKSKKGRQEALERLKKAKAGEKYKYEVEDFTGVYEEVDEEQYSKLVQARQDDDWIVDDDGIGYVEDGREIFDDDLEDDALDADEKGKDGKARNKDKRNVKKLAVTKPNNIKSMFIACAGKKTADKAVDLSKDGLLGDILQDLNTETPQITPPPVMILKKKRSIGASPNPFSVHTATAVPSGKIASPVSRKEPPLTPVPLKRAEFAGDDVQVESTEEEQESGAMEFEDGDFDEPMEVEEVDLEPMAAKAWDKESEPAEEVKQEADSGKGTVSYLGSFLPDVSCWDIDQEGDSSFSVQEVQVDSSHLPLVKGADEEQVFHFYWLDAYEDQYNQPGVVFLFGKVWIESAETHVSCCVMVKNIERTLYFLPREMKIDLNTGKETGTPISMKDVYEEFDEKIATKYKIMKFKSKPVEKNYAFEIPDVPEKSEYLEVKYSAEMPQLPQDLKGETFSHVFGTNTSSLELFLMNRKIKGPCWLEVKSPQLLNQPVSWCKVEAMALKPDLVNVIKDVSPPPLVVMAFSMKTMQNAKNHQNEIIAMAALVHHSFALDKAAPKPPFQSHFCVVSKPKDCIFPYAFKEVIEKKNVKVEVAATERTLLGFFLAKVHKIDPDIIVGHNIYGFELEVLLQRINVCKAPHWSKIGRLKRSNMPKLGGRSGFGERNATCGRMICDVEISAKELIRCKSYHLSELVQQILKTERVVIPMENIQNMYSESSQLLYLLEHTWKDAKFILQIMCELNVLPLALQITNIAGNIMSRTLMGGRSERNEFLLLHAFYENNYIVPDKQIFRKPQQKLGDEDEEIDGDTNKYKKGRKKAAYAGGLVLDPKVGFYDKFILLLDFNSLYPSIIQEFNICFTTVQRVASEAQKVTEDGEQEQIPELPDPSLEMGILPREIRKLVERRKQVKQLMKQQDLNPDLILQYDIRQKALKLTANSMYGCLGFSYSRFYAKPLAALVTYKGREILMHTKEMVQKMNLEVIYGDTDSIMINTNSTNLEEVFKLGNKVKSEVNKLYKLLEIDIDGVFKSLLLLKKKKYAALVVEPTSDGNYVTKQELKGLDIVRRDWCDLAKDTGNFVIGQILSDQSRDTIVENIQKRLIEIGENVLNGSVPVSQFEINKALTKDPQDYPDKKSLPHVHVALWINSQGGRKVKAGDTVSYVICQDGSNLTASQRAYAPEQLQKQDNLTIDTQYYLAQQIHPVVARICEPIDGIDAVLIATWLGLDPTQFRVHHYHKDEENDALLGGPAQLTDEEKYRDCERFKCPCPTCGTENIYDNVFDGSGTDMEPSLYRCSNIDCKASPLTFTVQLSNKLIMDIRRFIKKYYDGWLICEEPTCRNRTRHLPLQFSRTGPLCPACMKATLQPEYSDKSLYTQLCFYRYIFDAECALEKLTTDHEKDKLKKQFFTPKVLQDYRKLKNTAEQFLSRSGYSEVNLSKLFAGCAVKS

[2] = Inhibition of RNA polymerase 2 in human HeLa cell nuclear extract assessed as reduction in RNA transcription by PAGE analysis; assay type: cell-based
Outline: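 In vitro transcription by RNA polymerase II in HeLa cell nuclear extract; RNA products resolved on 6% TBE-urea polyacrylamide gels.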

[3] = target: DNA polymerase beta (Homo sapiens, UniProt P06746); test: Inhibition of human DNA polymerase-beta assessed as reduction in [3H]dTTP incorporation in to activated calf thymus DNA substrate at 100 uM by scintillation counting method relative to control; settings: human DNA polymerase-beta enzyme, probe [3H]dTTP
[4] = target: T2, DNA polymerase gamma (Homo sapiens, UniProt P54098); test: Inhibition of human DNA polymerase-gamma assessed as reduction in [3H]dTTP incorporation in to activated calf thymus DNA substrate at 100 uM by scintillation counting method relative to control; settings: human DNA polymerase-gamma enzyme, probe [3H]dTTP
T2 sequence (P54098 whole entry): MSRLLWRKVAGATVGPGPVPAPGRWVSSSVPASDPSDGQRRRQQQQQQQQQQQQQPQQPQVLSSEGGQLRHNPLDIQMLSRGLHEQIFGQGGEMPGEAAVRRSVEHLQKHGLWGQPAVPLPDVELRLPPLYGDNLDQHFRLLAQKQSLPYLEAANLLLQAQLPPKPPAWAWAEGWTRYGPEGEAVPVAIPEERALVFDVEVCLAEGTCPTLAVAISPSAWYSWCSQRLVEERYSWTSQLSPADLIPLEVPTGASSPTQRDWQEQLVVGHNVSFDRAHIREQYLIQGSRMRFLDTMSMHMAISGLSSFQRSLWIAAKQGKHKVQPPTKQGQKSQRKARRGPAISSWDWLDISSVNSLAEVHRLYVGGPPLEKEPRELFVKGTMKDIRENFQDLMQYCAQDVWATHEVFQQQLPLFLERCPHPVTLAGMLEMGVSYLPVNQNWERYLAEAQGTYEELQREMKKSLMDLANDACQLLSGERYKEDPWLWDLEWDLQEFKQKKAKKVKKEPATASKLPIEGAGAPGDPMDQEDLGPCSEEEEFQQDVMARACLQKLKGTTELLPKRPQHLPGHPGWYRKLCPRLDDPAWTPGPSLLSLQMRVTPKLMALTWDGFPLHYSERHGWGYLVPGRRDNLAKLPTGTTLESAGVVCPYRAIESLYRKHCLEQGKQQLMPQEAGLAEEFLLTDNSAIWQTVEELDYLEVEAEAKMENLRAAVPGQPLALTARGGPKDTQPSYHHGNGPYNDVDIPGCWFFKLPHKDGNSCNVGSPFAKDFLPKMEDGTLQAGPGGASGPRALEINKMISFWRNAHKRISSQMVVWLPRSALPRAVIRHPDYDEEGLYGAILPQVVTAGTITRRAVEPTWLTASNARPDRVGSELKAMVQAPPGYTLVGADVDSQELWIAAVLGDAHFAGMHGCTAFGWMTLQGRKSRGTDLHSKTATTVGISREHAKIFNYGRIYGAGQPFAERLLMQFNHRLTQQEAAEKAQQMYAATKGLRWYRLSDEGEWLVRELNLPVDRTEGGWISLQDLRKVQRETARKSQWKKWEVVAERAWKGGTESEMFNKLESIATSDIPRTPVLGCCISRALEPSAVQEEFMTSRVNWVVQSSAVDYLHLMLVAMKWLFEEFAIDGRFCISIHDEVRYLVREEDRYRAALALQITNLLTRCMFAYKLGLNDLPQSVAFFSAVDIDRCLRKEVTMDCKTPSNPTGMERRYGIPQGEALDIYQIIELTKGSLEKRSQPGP

[5] = target: DNA-directed RNA polymerase, mitochondrial (Homo sapiens, UniProt O00411); test: Inhibition of human mitochondrial DNA-dependent RNA polymerase activity at 100 uM using 33P-RNA/DNA primer/template by phosphor-imaging analysis
DNA-directed RNA polymerase, mitochondrial, sequence (O00411 whole entry): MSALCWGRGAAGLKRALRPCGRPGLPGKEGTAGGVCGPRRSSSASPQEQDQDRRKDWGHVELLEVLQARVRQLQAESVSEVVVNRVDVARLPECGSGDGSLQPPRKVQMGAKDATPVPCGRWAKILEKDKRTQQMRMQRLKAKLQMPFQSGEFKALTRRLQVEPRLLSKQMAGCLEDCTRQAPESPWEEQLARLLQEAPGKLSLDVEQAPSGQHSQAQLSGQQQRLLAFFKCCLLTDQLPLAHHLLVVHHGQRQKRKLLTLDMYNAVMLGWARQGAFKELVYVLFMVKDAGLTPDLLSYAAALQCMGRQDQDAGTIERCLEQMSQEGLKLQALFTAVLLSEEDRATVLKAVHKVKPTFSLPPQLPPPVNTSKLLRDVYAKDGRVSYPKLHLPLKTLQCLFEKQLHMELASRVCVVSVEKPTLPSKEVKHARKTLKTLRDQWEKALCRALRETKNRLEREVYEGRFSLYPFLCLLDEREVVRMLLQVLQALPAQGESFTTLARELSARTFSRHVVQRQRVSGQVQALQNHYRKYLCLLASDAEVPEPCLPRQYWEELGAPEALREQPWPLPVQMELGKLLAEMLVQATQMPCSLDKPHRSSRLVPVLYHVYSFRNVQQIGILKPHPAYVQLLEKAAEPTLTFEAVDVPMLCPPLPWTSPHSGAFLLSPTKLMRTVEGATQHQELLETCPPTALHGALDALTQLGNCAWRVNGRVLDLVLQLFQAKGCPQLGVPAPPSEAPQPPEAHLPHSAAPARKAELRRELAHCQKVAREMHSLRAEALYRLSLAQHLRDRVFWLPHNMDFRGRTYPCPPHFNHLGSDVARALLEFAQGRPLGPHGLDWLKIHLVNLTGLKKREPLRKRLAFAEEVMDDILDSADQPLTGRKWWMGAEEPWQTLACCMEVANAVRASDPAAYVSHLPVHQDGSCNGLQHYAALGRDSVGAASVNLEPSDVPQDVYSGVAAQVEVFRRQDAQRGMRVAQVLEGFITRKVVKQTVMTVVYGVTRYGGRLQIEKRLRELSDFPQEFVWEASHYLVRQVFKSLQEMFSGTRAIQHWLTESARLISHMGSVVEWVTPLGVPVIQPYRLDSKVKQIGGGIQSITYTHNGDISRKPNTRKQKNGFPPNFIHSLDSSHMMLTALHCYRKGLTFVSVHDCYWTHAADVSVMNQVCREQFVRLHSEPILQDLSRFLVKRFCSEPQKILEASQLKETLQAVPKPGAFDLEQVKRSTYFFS

[6] = target: RNA-directed RNA polymerase (Hepacivirus hominis, UniProt O39930); test: Inhibition of HCV NS5B RNA-dependent RNA polymerase activity assessed as reduction in radiolabeled-CTP incorporation into RNA using cIRES template measured after 2 hrs by microscintillation counting method
RNA-directed RNA polymerase, sequence (O39930 whole entry): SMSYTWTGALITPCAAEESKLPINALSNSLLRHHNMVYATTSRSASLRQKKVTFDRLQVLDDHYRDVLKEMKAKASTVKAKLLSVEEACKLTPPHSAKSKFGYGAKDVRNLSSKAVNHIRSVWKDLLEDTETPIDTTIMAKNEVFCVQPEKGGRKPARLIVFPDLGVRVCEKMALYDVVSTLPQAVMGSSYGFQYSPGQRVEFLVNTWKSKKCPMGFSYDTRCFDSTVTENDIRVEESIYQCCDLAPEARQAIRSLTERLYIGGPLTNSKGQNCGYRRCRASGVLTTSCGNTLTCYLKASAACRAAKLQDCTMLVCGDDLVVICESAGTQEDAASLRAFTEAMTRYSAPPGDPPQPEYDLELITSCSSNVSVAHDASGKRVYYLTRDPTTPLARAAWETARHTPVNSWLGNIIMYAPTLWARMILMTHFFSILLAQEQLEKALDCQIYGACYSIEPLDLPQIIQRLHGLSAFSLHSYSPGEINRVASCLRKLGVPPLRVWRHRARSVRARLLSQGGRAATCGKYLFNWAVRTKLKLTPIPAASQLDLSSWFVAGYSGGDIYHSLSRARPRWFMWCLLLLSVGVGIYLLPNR

[7] = target: RNA-directed RNA polymerase (Hepacivirus hominis) (UniProt O39930); test: Inhibition of HCV NS5B RNA-dependent RNA polymerase assessed as chain termination of RNA synthesis by measuring reduction in UTP incorporation at 100 uM using 33P-labeled 5'-GG-3'/5'-AUGUAUAAUUAUUGUAGCC-3' as primer/template measured after 2 hrs by phosphor-screening analysis
RNA-directed RNA polymerase (Hepacivirus hominis), sequence (O39930 1-591): as the sequence (O39930 whole entry) above
Outline: (§1)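 Recombinant NS5B (2 μM) with 1 μM template and 0.5 μM 33P-labeled GG primer in 40 mM Tris-HCl pH 8, 3 mM DTT, 20 mM NaCl, 6 mM MgCl2. Started with combinations of CTP, ATP, UTP, test NTP and 3'-dUTP, each 100 μM; 2 h at 30°C. Samples denatured 95°C 5 min, resolved on 22.5% polyacrylamide urea sequencing gel, phosphor-screen imaged.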

[8] = target: RNA-directed RNA polymerase (Hepacivirus hominis) (UniProt O39930); test: Inhibition of HCV NS5B RNA-dependent RNA polymerase assessed as chain termination of RNA synthesis by measuring reduction in dUTP incorporation at 100 uM using 33P-labeled 5'-GG-3'/5'-AUGUAUAAUUAUUGUAGCC-3' as primer/template measured after 2 hrs by phosphor-screening analysis; outline: as §1

Row | Compound | inhibition at 100 µM [1] [%] | IC50 [2] [µM] | inhibition at 100 µM [3] [%] | inhibition at 100 µM [4] [%] | inhibition (INH) [5] | IC50 [6] [nM] | inhibition [7] | inhibition [8]
1 | C[C@@]1(O)[C@H](O)[C@@H](COP(=O)(O)OP(=O)(O)OP(=O)(O)O)O[C@H]1n1ccc(=O)[nH]c1=O | 22.4 | > 100 | -0.008 | 14.6 | Active |  |  | 
2 | O=c1ccn([C@@H]2O[C@](F)(COP(=O)(O)OP(=O)(O)OP(=O)(O)O)[C@@H](O)[C@]2(F)Cl)c(=O)[nH]1 | 75.8 |  | 18.1 | 7.9 |  | 190 |  | 
3 | C[C@]1(O)[C@H](n2ccc(=O)[nH]c2=O)O[C@](F)(COP(=O)(O)OP(=O)(O)OP(=O)(O)O)[C@H]1O [ADAFOSBUVIR 5'-TRIPHOSPHATE] | 16.1 | > 100 | 12.6 | 9.6 | Not Active | 140 | Active | Active
4 | C[C@]1(Cl)[C@H](n2ccc(=O)[nH]c2=O)O[C@](F)(COP(=O)(O)OP(=O)(O)OP(=O)(O)O)[C@H]1O | 19.7 | > 100 | 24.3 | 18.4 | Not Active | 110 |  | 
5 | C[C@@]1(Cl)[C@H](O)[C@@H](COP(=O)(O)OP(=O)(O)OP(=O)(O)O)O[C@H]1n1ccc(=O)[nH]c1=O [4A-TP] | 34.5 | > 100 | 22.6 | 9.5 | Active |  |  | 
